The list is not random: actives were taken first. Their share in the collection is about 2.9%.
M1 ag parental = M1 agonist counterscreen hit in parental CHO-K1 cells; activation, % at 3 µM; Fluo-8 calcium fluorescence; scaled to maximal ATP response, vehicle zero; 360,000 compounds, 0.48% hits; AID 602248; in the data active = activation above about 15%;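 note: untransfected CHO-K1 host cells lacking M1 receptor as counterscreen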
M1 PAM parental = nonselective activator or artifact in parental CHO-K1 calcium assay | AID 602247 | activation, % at 3 µM | ATP EC20, Fluo-8 calcium fluorescence; 0% at ATP EC20, 100% at ATP max | 360,000 compounds, 0.02% hits;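 active = activation above the run cutoff, the mean activation of all test compounds plus 3 SD, cut at about 40% in these data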;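 note: peak over basal fluorescence ratio in a 140 s read after ATP addition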
OX1R antag-1 = blocks the human orexin 1 receptor | OX1R-expressing cells, FRET antagonist read-out | 330,000 compounds, 1.8% hits | AID 485270 | inhibition, % at 6.6 µM; in the data active = inhibition mostly above about 38%, no sharp cut-off; inactive = mostly below about 40%;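 note: 0% = agonist challenge alone and 100% = reference antagonist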
Target sequence (O43613 whole entry, looked up): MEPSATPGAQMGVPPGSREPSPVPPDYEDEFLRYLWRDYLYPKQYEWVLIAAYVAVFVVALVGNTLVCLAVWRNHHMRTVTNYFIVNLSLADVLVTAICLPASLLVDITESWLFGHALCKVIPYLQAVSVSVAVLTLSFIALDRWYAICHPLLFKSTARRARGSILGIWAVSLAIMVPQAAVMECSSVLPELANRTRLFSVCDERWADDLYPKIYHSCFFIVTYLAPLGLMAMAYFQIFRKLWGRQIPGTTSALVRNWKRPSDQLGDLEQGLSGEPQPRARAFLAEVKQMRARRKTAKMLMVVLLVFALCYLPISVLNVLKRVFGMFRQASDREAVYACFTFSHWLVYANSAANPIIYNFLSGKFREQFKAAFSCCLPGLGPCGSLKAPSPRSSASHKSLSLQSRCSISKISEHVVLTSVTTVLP
OX1R antag-2 = antagonists of human orexin 1 receptor; O43613; CHO/OX1R cells, Fluo-8 calcium fluorescence, orexin A; inhibition, % at 5 µM; 330,000 compounds, 0.43% hits; AID 434989;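 active = inhibition above its plate's threshold, mean inhibition of all tested compounds on the plate plus 3 SD, cut at about 37% in these data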;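 note: 0% = orexin A challenge wells and 100% = SB-334867-A antagonist wells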
CHO-K1 Ca antag = counter-screen for M1 antagonists: effect in parental CHO-K1 cells. ATP-induced calcium, Fluo-8 fluorescence. inhibition, % at 3 µM. 360,000 compounds, 0.6% hits. AID 602250;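 active = inhibition above a per-plate cutoff, the plate's mean sample inhibition plus 3 SD, cut at about 24% in these data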;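 note: 0% = DMSO plus EC80 ATP and 100% = DMSO alone without ATP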
CHO parental Ca = signal in parental CHO cells, OX1R antagonist counter-screen; parental CHO-K1, ATP-induced calcium, Fluo-8 fluorescence; 330,000 compounds, 0.63% hits; inhibition, % at 5.6 µM;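 active = inhibition above that plate's mean sample inhibition plus 3 SD, cut at about 26% in these data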;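 note: 0% = ATP-challenged DMSO wells and 100% = DMSO wells without ATP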
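Test system: parental CHO cells; detection: calcium-sensitive Fluo-8 fluorescence; evaluation: percent inhibition of calcium signal; also added: ATP as calcium-mobilizing challenge; repeats: one well per compound; control set: ATP-challenged DMSO wells low, unchallenged DMSO wells high; compound: single nominal dose of 5.6 µM per compound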
The depositor's hits bear a star; . = not tested or not shown.

SMILES	M1 ag parental	M1 PAM parental	OX1R antag-1	OX1R antag-2	CHO-K1 Ca antag	CHO parental Ca
CC(C)c1nnc(SCC(=O)NCc2ccco2)n1C	0	-9	18	-20	30*	-3
N/C(=N\OC(=O)c1cccc(Cn2cc(C(F)(F)F)ccc2=O)c1)c1ccccc1	9	10	4	48*	13	46*
COc1ccc(/C=N/NC(=O)c2nc(-c3ccccc3)n(-c3ccccc3)n2)cc1OC	1	-9	47	9	25*	-19
CC[n+]1c(/C=C/N(C)c2ccccc2)oc2ccc(Cl)cc21	1	17	6	-4	-9	-5
c1ccc2c(c1)NCC1CCCN21 (stereo not drawn)	0	1	4	-16	2	-15
C/C(N)=C(/C#N)C(=O)CSc1nc2cc(Cl)ccc2s1	9	-1	56*	-14	4	-8
CCn1ncc(/C=N/NS(=O)(=O)c2ccc(Cl)cc2)c1C	3	12	21	-8	-2	-20
O=c1/c(=C\c2cc([N+](=O)[O-])cc([N+](=O)[O-])c2O)sc2nc3ccccc3n12	1	-5	72*	6	-13	0
COc1ccc2oc(C(=O)OCC(=O)NC(=O)c3ccccc3)c(C)c2c1	1	-6	12	-14	1	-13
CCCCNc1nc(N(C)c2ccccc2)nc(-n2ccnc2)n1	0	-3	26	-32	7	-23
Cc1ccc(C(=O)OCC(=O)Nc2cc(C(C)(C)C)no2)c(C)c1	0	4	9	-10	-18	3
COc1c(C)cc(C(=O)C2CCCN(C(=O)c3ccoc3)C2)cc1C (stereo not drawn)	1	-7	51*	-13	-12	-15
CCN(CC)P(=O)(c1ccccc1)c1c(C)nc2ccccn12 (stereo not drawn)	2	14	17	-29	-15	3
CC1CN(S(=O)(=O)c2cccc(C(=O)NCC3COc4ccccc4O3)c2)CC(C)O1 (stereo not drawn)	4	11	2	-30	-18	-17
Cc1cc(C)c2c(N)c(C(=O)N/N=C/c3ccccc3)sc2n1	1	6	43*	-24	1	-18
CN1CCn2cnc(C(=O)NCc3ccccc3)c2C1=O	5	-9	.	.	11	.
CC(Oc1ccccc1F)C(=O)NNC(=O)CCNC(=O)c1ccco1 (stereo not drawn)	0	0	0	-1	0	-5
Cc1cccc(NC(=O)C2CCCN(S(=O)(=O)c3ccc4[nH]c(=O)ccc4c3)C2)c1 (stereo not drawn)	0	-4	8	-5	0	-11
CCOc1cc(CNCCSc2nnnn2C)cc(Br)c1OCc1ccccc1	1	-7	11	51*	17	66*
COc1ccc(C2/C=C\CN(S(=O)(=O)c3cccc4cccnc34)CC(=O)N2Cc2ccc(F)cc2)cc1 (stereo not drawn)	1	-15	40	-30	-7	-23
CC(NC(=O)COc1ncnc2cc([N+](=O)[O-])ccc12)c1ccccc1 (stereo not drawn)	1	-12	64*	-14	20	-5
Cc1ccc(OCC(=O)N/N=C2/SCC(=O)N2Cc2ccccc2)cc1	0	-15	24	-23	25*	-9
O=S(=O)(c1ccccc1)N1CCC(O)(CSc2ccc(F)cc2)CC1	18*	-11	33	5	16	-6
O=C(CCNS(=O)(=O)c1ccc(Br)s1)NCc1ccc(F)cc1	0	-16	11	-17	29*	-16
COc1ccc(C(=O)NCCCNC(=O)c2cc3ccccc3[nH]2)cc1OC	2	-1	70*	-5	-2	-22
SMILES	M1 ag parental	M1 PAM parental	OX1R antag-1	OX1R antag-2	CHO-K1 Ca antag	CHO parental Ca
O=C(O)c1cccc([N+](=O)[O-])c1C(=O)Nc1cccc2ccccc12	-1	-23	25	-24	24*	-10
CC(Oc1ccc(Br)cc1)C(=O)Nc1nc(-c2ccccn2)cs1 (stereo not drawn)	1	-21	40	9	15	35*
CN(C)CC1CCC/C(=C/c2ccc(Cl)cc2)C1=O (stereo not drawn)	0	-9	.	.	2	.
COc1ccc(OC)c(CCNC(=O)CCC(=O)N2CCOc3ccc(C)cc32)c1	2	12	39*	-17	-18	-7
CCc1n[nH]c(=S)n1/N=C/c1cccc2ccccc12	18*	5	3	-21	-4	-19
Cc1ccc(Nc2nc(N)nc(CN3CCN(c4ccccc4F)CC3)n2)cc1	1	10	8	-24	-9	-26
Oc1ccc(C=NNC(=S)Nc2ccccc2)nc1	1	0	.	.	-2	.
O=C(NCCN1C(=O)S/C(=C\c2ccc(OC(F)F)cc2)C1=O)c1cnccn1	4	10	31	-4	-2	-1
O=C(NCC(=O)N(c1cccnc1)C(C(=O)NC1CCCC1)c1cccs1)c1cccs1 (stereo not drawn)	0	16	12	-10	-2	-20
Cc1c(N(C)S(=O)(=O)c2cc(C(=O)N3CCCC3)ccc2Cl)c(=O)n(-c2ccccc2)n1C	1	8	4	-20	-5	-10
CSc1ccc(C(=O)NCC(c2ccco2)N(C)C)cc1[N+](=O)[O-] (stereo not drawn)	1	5	47*	-23	-12	-12
O=c1c2ccccc2nc(/C=C/c2ccc([N+](=O)[O-])cc2)n1CCCO	3	22	22	-18	-3	-15
O=[N+]([O-])c1cc(-c2nc(-c3ccncc3)no2)ccc1Cl	0	-8	59	-2	7	3
COCCNC(=O)c1cc2c(=O)n3cccc(C)c3nc2n(Cc2ccncc2)c1=N	0	7	49*	-21	1	-9
Cc1cccc(NC(=O)C2CCCN(S(=O)(=O)c3cccc4cccnc34)C2)c1 (stereo not drawn)	4	8	54*	6	-2	-16
O=C(CCNS(=O)(=O)c1ccccc1)OCC(=O)c1ccc[nH]1	0	-16	19	-3	3	-13
Nc1ncnc2c1ncn2[C@@H]1O[C@H](COP(=O)(O)O)[C@@H](O)[C@H]1O	0	26	16	-7	-10	-7
Cc1ccc(Br)cc1S(=O)(=O)N1CCN(c2ccccc2)CC1	1	13	1	-21	-3	36*
COc1cc2c(cc1OC)CN(C(=O)c1ccc([N+](=O)[O-])o1)CC2	1	7	46*	-23	-5	-19
COc1ccc(CCC(=O)Nc2ccc3c(c2)OCCO3)cc1	0	-5	14	18	-3	35*
